Source: ChEMBL document CHEMBL1143988, “11-(pyridinylphenyl)steroids--a new class of mixed-profile progesterone agonists/antagonists” (Bioorg Med Chem, 2008)

Assays:
Assay type in all cases: functional, cell-based
[1] = biological target: T1, Progesterone receptor (Homo sapiens) (UniProt P06401); test: Agonist activity at human PRB expressed in CHO cells relative to Org 2058
T1 sequence (whole entry): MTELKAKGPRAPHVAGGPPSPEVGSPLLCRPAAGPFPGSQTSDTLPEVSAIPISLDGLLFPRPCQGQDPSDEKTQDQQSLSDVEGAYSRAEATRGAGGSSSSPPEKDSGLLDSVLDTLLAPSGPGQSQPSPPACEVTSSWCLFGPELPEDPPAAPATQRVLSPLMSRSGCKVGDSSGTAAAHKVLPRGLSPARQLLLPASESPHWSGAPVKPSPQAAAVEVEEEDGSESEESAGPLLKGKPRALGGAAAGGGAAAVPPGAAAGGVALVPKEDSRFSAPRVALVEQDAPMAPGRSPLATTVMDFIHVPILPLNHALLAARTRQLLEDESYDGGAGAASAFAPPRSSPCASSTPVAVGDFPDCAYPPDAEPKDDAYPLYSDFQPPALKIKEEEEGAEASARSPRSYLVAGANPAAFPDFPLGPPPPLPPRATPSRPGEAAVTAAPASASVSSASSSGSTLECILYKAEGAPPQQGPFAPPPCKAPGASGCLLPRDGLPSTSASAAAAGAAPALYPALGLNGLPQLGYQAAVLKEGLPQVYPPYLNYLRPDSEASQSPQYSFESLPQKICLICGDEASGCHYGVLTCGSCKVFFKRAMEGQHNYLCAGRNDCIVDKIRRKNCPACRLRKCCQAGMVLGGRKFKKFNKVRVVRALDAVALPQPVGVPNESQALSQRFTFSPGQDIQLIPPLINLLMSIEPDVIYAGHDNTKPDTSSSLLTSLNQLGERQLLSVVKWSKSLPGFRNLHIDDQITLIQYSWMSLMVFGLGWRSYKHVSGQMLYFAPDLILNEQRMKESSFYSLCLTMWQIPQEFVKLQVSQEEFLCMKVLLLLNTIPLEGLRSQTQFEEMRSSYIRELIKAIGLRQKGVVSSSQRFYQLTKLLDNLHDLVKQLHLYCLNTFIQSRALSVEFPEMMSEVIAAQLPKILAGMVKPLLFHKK

Progesterone receptor [2] = biological target: T2, Progesterone receptor (Homo sapiens, UniProt P06401); test: Antagonist activity at human PRB expressed in CHO cells assessed as inhibition of Org 2058 induced-transactivation
T2 sequence (P06401 whole entry): T1 sequence (whole entry)
Procedure, shortened: (§1)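 PR-B-mediated luciferase transactivation antagonist mode, run in the same setting as the agonist assay, with 0.1 nM Org 2058 as inducer; IC50 taken from inhibition of luciferase induction. Efficacy given relative to the antagonist Org 31710, whose effect is set to 100%.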

[3] = biological target: T1, Progesterone receptor (Homo sapiens); test: (§2) Antagonist activity at human PRB expressed in CHO cells assessed as inhibition of Org 2058 induced-transactivation relative to Org 31710; procedure, shortened: as §1
Progesterone receptor [4] = biological target: T2, Progesterone receptor; test: as §2; procedure, shortened: as §1
Progesterone receptor [5] = biological target: T2, Progesterone receptor; test: Agonist activity at human PRB expressed in CHO cells

Compound | Efficacy [1] [%] | IC50 (Progesterone receptor [2]) [nM] | Efficacy [3] [%] | IC50 (Progesterone receptor [4]) [nM] | EC50 (Progesterone receptor [5]) [nM]
C[C@@H]1C[C@H]2[C@@H]3CCC4=CC(=O)CCC4=C3[C@@H](c3ccc(-c4cnc5ccccc5c4)cc3)C[C@]2(C)[C@H]1C(=O)C1CC1 | 50 | 3.14 | 24 |  | 
C[C@@H]1C[C@H]2[C@@H]3CCC4=CC(=O)CCC4=C3[C@@H](c3ccc(-c4ncccn4)cc3)C[C@]2(C)[C@H]1C(=O)C1CC1 | 52 | 3.25 | > 27 |  | 
CC[C@@H]1C[C@H]2[C@@H]3CCC4=CC(=O)CCC4=C3[C@@H](c3ccc(-c4ccc(OC)nc4)cc3)C[C@]2(C)[C@H]1C(=O)C1CC1 | 42 | 7.89 | 52 |  | 
C[C@@H]1C[C@H]2[C@@H]3CCC4=CC(=O)CCC4=C3[C@@H](c3ccc(-c4ccccn4)cc3)C[C@]2(C)[C@H]1C(=O)C1CC1 | 49 | 14.8 | 33 |  | 
C=C[C@@H]1C[C@H]2[C@@H]3CCC4=CC(=O)CCC4=C3[C@@H](c3ccc(-c4ccc(OC)nc4)cc3)C[C@]2(C)[C@H]1C(=O)C1CC1 | 41 | 0.98 | 45 |  | 
CN(C)c1ccc([C@H]2C[C@@]3(C)[C@@H](CC[C@@]34CCCC4=O)[C@@H]3CCC4=CC(=O)CCC4=C32)cc1 |  |  |  | 0.2 | 
C[C@@H]1C[C@H]2[C@@H]3CCC4=CC(=O)CCC4=C3[C@@H](c3ccc(-c4ccncc4)cc3)C[C@]2(C)[C@H]1C(=O)C1CC1 | 56 | 2.5 | 27 |  | 
C[C@@H]1C[C@H]2[C@@H]3CCC4=CC(=O)CCC4=C3[C@@H](c3ccc(-c4ccnnc4)cc3)C[C@]2(C)[C@H]1C(=O)C1CC1 | 51 | 3.64 | 37 |  | 0.36
C[C@@H]1C[C@H]2[C@@H]3CCC4=CC(=O)CCC4=C3[C@@H](c3ccc(-c4ccc(F)nc4)cc3)C[C@]2(C)[C@H]1C(=O)C1CC1 | 51 | 8.48 | 50 |  | 
C[C@@H]1C[C@H]2[C@@H]3CCC4=CC(=O)CCC4=C3[C@@H](c3ccc(-c4cnccn4)cc3)C[C@]2(C)[C@H]1C(=O)C1CC1 | 54 | 1.3 | 35 |  | 
C[C@]12C[C@H](c3ccc(-c4cccnc4)cc3)C3=C4CCC(=O)C=C4CC[C@H]3[C@@H]1CC[C@@H]2C(=O)C1CC1 | 36 | 0.75 | 66 |  | 
C=C1CCO[C@]12CC[C@H]1[C@@H]3CCC4=CC(=O)CCC4[C@H]3[C@@H](c3ccc(N(C)C)cc3)C[C@@]12C (stereo partly drawn) |  |  |  | 0.2 | 

Next, values leading:

Efficacy [1] [%] | IC50 (Progesterone receptor [2]) [nM] | Efficacy [3] [%] | IC50 (Progesterone receptor [4]) [nM] | EC50 (Progesterone receptor [5]) [nM] | Compound
49 | 0.27 | 46 |  |  | C[C@@H]1C[C@H]2[C@@H]3CCC4=CC(=O)CCC4=C3[C@@H](c3ccc(-c4cccnc4)cc3)C[C@]2(C)[C@H]1C(=O)C1CC1
47 | 0.61 | 38 |  |  | C=C[C@@H]1C[C@H]2[C@@H]3CCC4=CC(=O)CCC4=C3[C@@H](c3ccc(-c4cccnc4)cc3)C[C@]2(C)[C@H]1C(=O)C1CC1
28 | 0.43 | 57 |  |  | COc1ccc(-c2ccc([C@H]3C[C@]4(C)[C@@H](C(=O)C5CC5)CC[C@H]4[C@@H]4CCC5=CC(=O)CCC5=C43)cc2)cn1
34 | 0.6 | 53 |  |  | CC[C@@H]1C[C@H]2[C@@H]3CCC4=CC(=O)CCC4=C3[C@@H](c3ccc(-c4cccnc4)cc3)C[C@]2(C)[C@H]1C(=O)C1CC1
17 | 0.33 | 71 |  | 0.29 | C[C@]12C[C@H](c3ccc(-c4cccnc4)cc3)C3=C4CCC(=O)C=C4CC[C@H]3[C@@H]1CCC21CCCC1=O (stereo partly drawn)
 | 0.2 | 100 |  | > 100 | CC(=O)O[C@]1(C(C)=O)CC[C@H]2[C@@H]3CCC4=CC(=O)CCC4=C3[C@@H](c3ccc(N(C)C)cc3)C[C@@]21C [ULIPRISTAL ACETATE]
20 | 0.55 | 62 |  | 0.15 | COc1ccc(-c2ccc([C@H]3C[C@@]4(C)[C@@H](CCC45CCCC5=O)[C@@H]4CCC5=CC(=O)CCC5=C43)cc2)cn1 (stereo partly drawn)
 | 0.2 | 97 |  | > 100 | COC[C@]1(OC)CC[C@H]2[C@@H]3CCC4=CC(=O)CCC4=C3[C@@H](c3ccc(/C=N/O)cc3)C[C@@]21C [ASOPRISNIL]
38 | 0.13 | 58 |  |  | C[C@]12C[C@H](c3ccc(-c4cccnc4)cc3)C3=C4CCC(=O)C=C4CC[C@H]3[C@@H]1CC[C@]2(C)C(=O)C1CC1
47 | 0.47 | 43 |  |  | C[C@@H]1C[C@H]2[C@@H]3CCC4=CC(=O)CCC4=C3[C@@H](c3ccc(-c4ccc(Cl)nc4)cc3)C[C@]2(C)[C@H]1C(=O)C1CC1
42 | 0.63 | 59 |  |  | COc1ccc(-c2ccc([C@H]3C[C@@]4(C)[C@@H](C[C@@H](C)[C@@H]4C(=O)C4CC4)[C@@H]4CCC5=CC(=O)CCC5=C43)cc2)cn1
